Data: ChEMBL document CHEMBL1123645, “Phenylephrine derivatives as leukotriene D4 antagonists” (J Med Chem, 1987)
Each block holds one compound with its values, some of them ahead of it. The source made the active and inactive calls. No cut-off for these calls is given here.

Key:
Cavia porcellus [1] = test: Inhibition of LTD4 (leukotriene) induced bronchospasm in the guinea pig when administered intraduodenally (50 mg/kg)
Cavia porcellus [2] = test: Inhibition of LTD4 (leukotriene) induced bronchospasm in the guinea pig when administered perorally (50 mg/kg); NA means not active; type: functional, organism-based
Summary of the method: (§1)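 Guinea pig bronchoconstriction induced by LTD4 or by ovalbumin. Antagonist was dosed orally to awake animals 120 min before the agonist, which is 95 min before anesthetic. […] Single-dose lines give percent inhibition at the stated oral dose.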

[3] = molecular target: Cysteinyl leukotriene receptor (Homo sapiens) (UniProt Q9Y271+Q9NS75); test: Inhibition of Ovalbumin (OA) induced bronchospasm in the guinea pig when administered intraduodenally (50 mg/kg); type: functional, organism-based; conditions: Cavia porcellus; target entry is the homologue from another species
Sequence of Cysteinyl leukotriene receptor (Homo sapiens) (Q9NS75 whole entry, looked up): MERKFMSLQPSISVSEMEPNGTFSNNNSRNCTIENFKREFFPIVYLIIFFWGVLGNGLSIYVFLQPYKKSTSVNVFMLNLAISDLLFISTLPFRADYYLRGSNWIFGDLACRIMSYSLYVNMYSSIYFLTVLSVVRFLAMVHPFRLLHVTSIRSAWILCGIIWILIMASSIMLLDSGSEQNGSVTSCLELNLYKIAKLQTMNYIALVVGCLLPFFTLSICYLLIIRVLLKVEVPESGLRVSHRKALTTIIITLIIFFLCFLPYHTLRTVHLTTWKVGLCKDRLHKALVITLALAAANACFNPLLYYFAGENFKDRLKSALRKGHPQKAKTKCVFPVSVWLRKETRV
Sequence of Cysteinyl leukotriene receptor (Homo sapiens) (Q9Y271 whole entry, looked up): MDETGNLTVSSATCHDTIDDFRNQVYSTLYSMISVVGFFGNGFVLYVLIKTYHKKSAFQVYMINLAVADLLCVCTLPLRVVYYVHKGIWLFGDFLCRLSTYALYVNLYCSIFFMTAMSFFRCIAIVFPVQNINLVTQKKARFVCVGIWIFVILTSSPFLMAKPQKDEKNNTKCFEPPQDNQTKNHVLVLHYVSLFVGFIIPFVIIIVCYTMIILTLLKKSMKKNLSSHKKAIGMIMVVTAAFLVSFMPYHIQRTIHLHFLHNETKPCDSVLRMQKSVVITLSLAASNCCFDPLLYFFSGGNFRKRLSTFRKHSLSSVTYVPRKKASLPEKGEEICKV
Summary of the method: (§2)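 Guinea pig bronchoconstriction induced by LTD4 or by ovalbumin. Antagonist was given intraduodenally 10 min before the agonist. […] Single-dose lines give percent inhibition at the stated id dose.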

Cavia porcellus [4] = test: Inhibition of Ovalbumin (OA) induced bronchospasm in the guinea pig when administered intraduodenally at 25 mg/kg; NA means not active; type: functional, organism-based; parameters: dose 25 mg/kg
Summary of the method: as §2

Cavia porcellus [5] = test: Inhibition of Ovalbumin (OA) induced bronchospasm in the guinea pig when administered perorally (50 mg/kg); type: functional
Summary of the method: as §1

Cavia porcellus [6] = test: Inhibition of LTD4 (leukotriene) induced bronchospasm in the guinea pig when administered perorally (25 mg/kg), A minus(-)number indicates potentiation.; NA means not active; type: functional, organism-based
Summary of the method: as §1

Cavia porcellus [7] = test: Inhibition of LTD4 (leukotriene) induced bronchospasm in the guinea pig when administered intraduodenally at 25 mg/kg
Cavia porcellus [8] = test: Inhibition of LTD4 (leukotriene) induced bronchospasm in the guinea pig when administered perorally (50 mg/kg)
Cavia porcellus [9] = test: Inhibition of LTD4 (leukotriene) induced bronchospasm in the guinea pig when administered perorally at 25 mg/kg; NA means not active; type: functional, organism-based; parameters: dose 25 mg/kg
Summary of the method: as §1

Cavia porcellus [10] = test: Inhibition of LTD4 (leukotriene) induced bronchospasm in the guinea pig when administered perorally (50 mg/kg); remark: listed apart in the source
Cavia porcellus [11] = test: Inhibition of Ovalbumin (OA) induced bronchospasm in the guinea pig when administered perorally (50 mg/kg); NA means not active,<10%inhibition; type: functional, organism-based
Summary of the method: as §1

Cavia porcellus [12] = test: Inhibition of Ovalbumin (OA) induced bronchospasm in the guinea pig when administered perorally at 25 mg/kg; type: functional; conditions: route oral
Summary of the method: as §1

Cavia porcellus [13] = test: Inhibition of Ovalbumin (OA) induced bronchospasm in the guinea pig when administered intraduodenally at 25 mg/kg; type: functional; conditions: route intraduodenal
Summary of the method: as §2

Cavia porcellus [14] = test: Antagonist activity was determined by the ability to inhibit of LTD4 (leukotriene D4) induced bronchospasm when administered intraduodenally; type: functional; conditions: intraduodenal
Summary of the method: as §2

Cavia porcellus [15] = test: Relative inhibitory potency against LTD4 (leukotriene D4) induced bronchospasm when administered per orally; type: functional
Cavia porcellus [16] = species on record: Cavia porcellus; test: relative potency antagonist on LTD4-induced contraction of isolated guinea pig trachea; type: functional
Summary of the method: (§3)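 Guinea pig tracheal spirals stretched to near-optimal length and equilibrated 1.5 h, washed every 15 min. Indomethacin (5 μM) was present in all tissues. Cumulative LTD4 dose-response curves were recorded isometrically via force transducers. Paired proximal/distal strips from one animal got solvent control or drug. Values are negative log, mean ± SEM, and were compared by Student's t test.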

Cavia porcellus [17] = test: Relative inhibitory potency against LTD4 (leukotriene D4) induced bronchospasm when administered intraduodenally; type: functional
Cavia porcellus [18] = test: Antagonist activity was determined by the ability to inhibit of ovalbumin induced bronchospasm when administered intraduodenally; type: functional; conditions: intraduodenal
Summary of the method: as §2

Cavia porcellus [19] = test: Antagonist activity was determined by the ability to inhibit of ovalbumin induced bronchospasm when administered per orally; type: functional; conditions: po
Summary of the method: as §1

Cavia porcellus [20] = test: Relative inhibitory potency against ovalbumin induced bronchospasm when administered per orally; type: functional
Cavia porcellus [21] = species on record: Cavia porcellus; test: Antagonist activity towards LTD4-induced contraction of isolated guinea pig; type: functional
Summary of the method: as §3

Cavia porcellus [22] = test: Antagonist activity was determined by the ability to inhibit of LTD4 (leukotriene D4) induced bronchospasm when administered per orally; type: functional; conditions: po
Summary of the method: as §1

Cavia porcellus [23] = test: Relative inhibitory potency against ovalbumin induced bronchospasm when administered intraduodenally; type: functional
Cavia porcellus [24] = test: Inhibition of Ovalbumin (OA) induced bronchospasm in the guinea pig when administered intraduodenally (50 mg/kg); NA means not active; type: functional, organism-based
Summary of the method: as §2

Cavia porcellus [25] = test: Inhibition of LTD4 (leukotriene) induced bronchospasm in the guinea pig when administered intraduodenally (50 mg/kg); type: functional
Summary of the method: as §2

Cavia porcellus [26] = test: Inhibition of LTD4 (leukotriene) induced bronchospasm in the guinea pig when administered intraduodenally (50 mg/kg); Not active; type: functional, organism-based
Summary of the method: as §2

Cavia porcellus [27] = test: Inhibition of LTD4 (leukotriene) induced bronchospasm in the guinea pig when administered intraduodenally (50 mg/kg) NA means not active; type: functional, organism-based
Summary of the method: as §2

Cavia porcellus [28] = species on record: Cavia porcellus; test: relative potency antagonist on LTD4-induced contraction of isolated guinea pig; type: functional
Summary of the method: as §3

[29] = molecular target: Cyclooxygenase (Rattus norvegicus); test: Ability to inhibit Prostaglandin G/H synthase in rat

SMILES: CCN(CC)C(=O)N(CC)C[C@H](O)c1cccc(OCc2ccc3ccccc3n2)c1
inhibition (Cavia porcellus [1]): 34%

SMILES: CCNC(=O)O[C@@H](CN(C)C(=O)N(CC)CC)c1cccc(OCc2ccc3ccccc3n2)c1
inhibition (Cavia porcellus [2]): inactive | inhibition [3]: 80% | inhibition (Cavia porcellus [1]): 54%

SMILES: CN1C[C@H](c2cccc(OCc3ccc4ccccc4n3)c2)OC1=O
inhibition (Cavia porcellus [4]): inactive | inhibition (Cavia porcellus [1]): 99%

SMILES: CCNC(=O)N(C)CC(O)c1cccc(OCc2ccc3ccccc3n2)c1 (stereo unspecified)
Inhibition (Cavia porcellus [5]): 46% | inhibition (Cavia porcellus [6]): inactive | inhibition (Cavia porcellus [1]): 82%

SMILES: c1cncc(C2=NCC(c3cccc(OCc4ccc5ccccc5n4)c3)O2)c1 (stereo unspecified)
inhibition (Cavia porcellus [7]): 86% | inhibition (Cavia porcellus [8]): inactive | inhibition (Cavia porcellus [9]): inactive

SMILES: CCC(=O)N(C)C[C@H](O)c1cccc(OCc2nc3ccccc3n2C)c1
inhibition (Cavia porcellus [10]): 13% | inhibition [3]: 66% | inhibition (Cavia porcellus [1]): 51%

SMILES: CCN(CC)C(=O)N(C)C[C@H](O)c1cccc(OCc2nc3ccccc3n2C)c1
inhibition (Cavia porcellus [10]): 38% | inhibition [3]: 84% | inhibition (Cavia porcellus [11]): inactive | inhibition (Cavia porcellus [1]): 77%

SMILES: O=C(NCC(O)c1cccc(OCc2ccc3ccccc3n2)c1)c1ccccn1 (stereo unspecified)
inhibition (Cavia porcellus [7]): 20%

SMILES: NCC(O)c1cccc(OCc2ccc3ccccc3n2)c1 (stereo unspecified)
inhibition (Cavia porcellus [1]): 23%

SMILES: CCN(CC)C(=O)N(C)C[C@H](O)c1cccc(OCc2nc3ccccc3s2)c1
Inhibition (Cavia porcellus [5]): 41% | inhibition [3]: 36% | inhibition (Cavia porcellus [1]): 59%

SMILES: CCOC(=O)CC(=O)NCC(O)c1cccc(OCc2ccc3ccccc3n2)c1 (stereo unspecified)
inhibition (Cavia porcellus [7]): 25%

SMILES: O=S(=O)(NCC(O)c1cccc(OCc2ccc3ccccc3n2)c1)C(F)(F)F (stereo unspecified)
inhibition (Cavia porcellus [7]): 83% | inhibition in vivo at 25 mg/kg (Cavia porcellus [12]): -53% | inhibition in vivo at 25 mg/kg (Cavia porcellus [13]): 29%

SMILES: CCOC(=O)N(C)C[C@H](O)c1cccc(OCc2ccc3ccccc3n2)c1
inhibition [3]: 20% | inhibition (Cavia porcellus [1]): 71%

SMILES: CCN(CC)C(=O)N(C)C[C@H](O)c1cccc(OCc2ccc3ccccc3n2)c1
ED50 (Cavia porcellus [14]): 9 mg/kg | Potency (Cavia porcellus [15]): 1.8 | Inhibition (Cavia porcellus [5]): 25% | Potency (Cavia porcellus [16]): 23 | Potency (Cavia porcellus [17]): 1.5 | ED50 (Cavia porcellus [18]): 20 mg/kg | ED50 (Cavia porcellus [19]): 55 mg/kg | Potency (Cavia porcellus [20]): 1.4 | inhibition [3]: 75% | pkB (Cavia porcellus [21]): 5.22 | ED50 (Cavia porcellus [22]): 56 mg/kg | Potency (Cavia porcellus [23]): 1.1

SMILES: CN(C)S(=O)(=O)N(C)C[C@H](O)c1cccc(OCc2ccc3ccccc3n2)c1
inhibition (Cavia porcellus [24]): inactive | inhibition (Cavia porcellus [10]): 33% | inhibition (Cavia porcellus [1]): 56%

SMILES: CCOC(=O)NCC(O)c1cccc(OCc2ccc3ccccc3n2)c1 (stereo unspecified)
inhibition (Cavia porcellus [7]): 36%

SMILES: CNC(=O)N(C)CC(O)c1cccc(OCc2ccc3ccccc3n2)c1 (stereo unspecified)
pInhibition (Cavia porcellus [25]): 92% | inhibition in vivo at 25 mg/kg (Cavia porcellus [13]): 95%

SMILES: CN1CC(c2cccc(OCc3ccc4ccccc4n3)c2)OC1=S (stereo unspecified)
inhibition (Cavia porcellus [26]): inactive

SMILES: O=C1OC(c2cccc(OCc3ccc4ccccc4n3)c2)CN1Cc1ccc2ccccc2n1 (stereo unspecified)
inhibition [3]: 50% | inhibition (Cavia porcellus [1]): 31%

SMILES: O=C(NCC(O)c1cccc(OCc2ccc3ccccc3n2)c1)c1ccccc1 (stereo unspecified)
inhibition (Cavia porcellus [7]): 18%

SMILES: O=C(NCC(O)c1cccc(OCc2ccc3ccccc3n2)c1)c1cccs1 (stereo unspecified)
inhibition (Cavia porcellus [7]): 82% | inhibition (Cavia porcellus [9]): inactive

SMILES: c1cc(OCc2ccc3ccccc3n2)cc(C2CN=C(c3ccncc3)O2)c1 (stereo unspecified)
inhibition (Cavia porcellus [7]): 77% | inhibition (Cavia porcellus [8]): inactive

SMILES: CN1CC(c2cccc(OCc3nc4ccccc4s3)c2)OC1=O (stereo unspecified)
inhibition (Cavia porcellus [27]): inactive

SMILES: CN(C[C@H](O)c1cccc(OCc2ccc3ccccc3n2)c1)C(=O)N(c1ccccc1)c1ccccc1
inhibition (Cavia porcellus [1]): 21%

SMILES: O=C1NCC(c2cccc(OCc3ccc4ccccc4n3)c2)O1 (stereo unspecified)
inhibition (Cavia porcellus [7]): 66%

Further lines, with some results ahead:

inhibition (Cavia porcellus [1]): 26%
SMILES: CCN(CC)C(=O)N(C)CC(=O)c1cccc(OCc2ccc3ccccc3n2)c1

inhibition (Cavia porcellus [1]): 31%
SMILES: CN(C[C@H](O)c1cccc(OCc2ccc3ccccc3n2)c1)C(=O)c1ccncc1

inhibition (Cavia porcellus [1]): 41%
SMILES: c1cc(OCc2ccc3ccccc3n2)cc(C2CN=C(c3cccs3)O2)c1 (stereo unspecified)

inhibition [3]: 23% | inhibition (Cavia porcellus [1]): 71%
SMILES: COC(=O)C1CCCN1C(=O)N(C)C[C@H](O)c1cccc(OCc2ccc3ccccc3n2)c1 (stereo partly specified)

inhibition (Cavia porcellus [10]): 15% | inhibition (Cavia porcellus [8]): 15% | inhibition (Cavia porcellus [1]): 93%
SMILES: CN(C)C(=O)N(C)C[C@H](O)c1cccc(OCc2ccc3ccccc3n2)c1

inhibition (Cavia porcellus [1]): 80%
SMILES: CCC1=NCC(c2cccc(OCc3ccc4ccccc4n3)c2)O1 (stereo unspecified)
inhibition (Cavia porcellus [4]): inactive

inhibition (Cavia porcellus [7]): 11%
SMILES: c1ccc(C2=NCC(c3cccc(OCc4ccc5ccccc5n4)c3)O2)cc1 (stereo unspecified)

inhibition (Cavia porcellus [7]): 77%
SMILES: CCOC(=O)CC1=NCC(c2cccc(OCc3ccc4ccccc4n3)c2)O1 (stereo unspecified)

IC50 [29]: > 100 µM | inhibition (Cavia porcellus [10]): 56% | inhibition [3]: 56% | inhibition (Cavia porcellus [1]): 91%
SMILES: CN1C[C@@H](c2cccc(OCc3ccc4ccccc4n3)c2)OC1=O
ED50 (Cavia porcellus [14]): 12 mg/kg | Potency (Cavia porcellus [15]): 1.1 | Inhibition (Cavia porcellus [5]): 56% | Potency (Cavia porcellus [17]): 2 | ED50 (Cavia porcellus [18]): 42 mg/kg | Potency (Cavia porcellus [28]): 3 | ED50 (Cavia porcellus [19]): 95 mg/kg | Potency (Cavia porcellus [20]): 2.5 | pkb (Cavia porcellus [21]): 6.09 | ED50 (Cavia porcellus [22]): 36 mg/kg | Potency (Cavia porcellus [23]): 2.2

inhibition (Cavia porcellus [1]): 92%
SMILES: c1ccc(C2=NCC(c3cccc(OCc4ccc5ccccc5n4)c3)O2)nc1 (stereo unspecified)
inhibition in vivo at 25 mg/kg (Cavia porcellus [13]): 87%

inhibition (Cavia porcellus [7]): 41%
SMILES: C#CCN(C)C[C@H](O)c1cccc(OCc2ccc3ccccc3n2)c1

inhibition (Cavia porcellus [1]): 65%
SMILES: CN1CC(c2cccc(OCc3nc4ccccc4n3C)c2)OC1=O (stereo unspecified)
inhibition in vivo at 25 mg/kg (Cavia porcellus [13]): 68%
